Source: PubChem (several laboratories)
GSK3B inh: human GSK3beta kinase inhibition; hit rate 0.038% among 300,000; activity score (negative = inhibition), % at 10 µM; P49841; AID 2097; GST-GSK3beta kinase, ADP-Glo luminescence, 60 min; stronger effect = lower value;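 active = more than half of replicate wells score below -50%, meaning over 50% inhibition versus plate controls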
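Test system: GST-tagged human GSK3beta kinase, cell-free; evaluation: activity score scaled between in-plate DMSO and GW8510 controls; measured by: ADP-Glo luminescence; incubation: 60 min reaction, RT; benchmarks: DMSO and 20 µM GW8510; reagent: peptide substrate plus 25 µM ATP (final); medium: Tris/MgCl2 kinase buffer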
DYRK1A inh: blocks rat Dyrk1A kinase activity; Q63470; ADP-Glo luminescence, NFATc1 peptide; hit rate 0.43% among 310,000; AID 504441; inhibition, % at 12.5 µM; in the data active = inhibition above about 50%
GSK3 alpha inh: human GSK-3 alpha kinase inhibition. inhibition, % at 10 µM. hit rate 0.1% among 320,000. P49840. ADP-Glo luminescence, 60 min. AID 2650;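 active = more than half of replicates show inhibition above 20%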;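 note: GST-tagged GSK-3 alpha with peptide substrate and 25 µM ATP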
STK33 kinase inh: human STK33 kinase inhibition; purified STK33, MBP phosphorylation, ADP-Glo luminescence; Q9BYT3; hit rate 0.073% among 320,000; AID 2661; inhibition, % at 10 µM;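 active = inhibition at or above 25%, using the most active replicate where run in duplicate; inactive = inhibition below 25%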
Arr AP2 block: human beta-arrestin and AP2 interaction inhibition; FITC-arrestin peptide / GST-AP2 beads, flow cytometry; AP2 beta2 appendage carries R879A mutation; inhibition, % at 10 µM; hit rate 0.31% among 340,000;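 active = inhibition above a set limit, near 3 SD of compounds lacking own fluorescence, cut at about 54% in these data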
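System: GST-AP2 R879A bound to glutathione beads, E. coli-expressed. Also added: 50 nM FITC-arrestin peptide. Schedule: compound with beads 12 min RT, then probe 1 h RT. Signal: bead flow cytometry, FITC channel. Read-out basis: percent response.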
Rin1 Abl inh: blocks binding of human Rin1 to Abl; AID 588664; hit rate 0.4% among 360,000; inhibition, % at 7.35 µM; P00519+Q13671; TR-FRET Rin1/Abl binding, biochemical; in the data active = inhibition above about 5%, passing the limit was not always enough
Dyrk1A artifact: counter-screen for Dyrk1A inhibitors: ADP-Glo luciferase artifacts; AID 588348; 1,300 tested, under 10 active; AC50, µM (doses to about 12 µM); ADP-Glo luciferase artifact assay, no Dyrk1A, luminescence; shares compounds with DYRK1A inh;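 active = fitted half-maximal dose AC50 no more than ten times the top valid tested dose, with luminescence dropping as dose rises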
Arr AP2 CP1: blocks beta-arrestin peptide binding to human AP2; shares compounds with Arr AP2 block; GST-AP2 beads, FITC arrestin peptide binding, flow cytometry; GST-fused beta2-adaptin appendage, R879A mutant; inhibition, % at 10 µM; hit rate 2% among 1,300; AID 504908;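 active = inhibition above a set limit, roughly 3 SD of non-fluorescent compound noise, cut at about 38% in these data; inactive = inhibition at or below that limit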;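 note: loss of bead fluorescence from 50 nM FITC arrestin peptide bound to appendage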
GST GSH counter: counter-screen for beta-arrestin AP2 inhibitors: GST-GSH bead binding. shares compounds with Arr AP2 block. GST-fluorescein binding to GSH beads, fluorescence. inhibition, % at 10 µM. hit rate 2% among 1,300. AID 588338;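 active = inhibition above 50%, about 3 SD of the inhibition seen with non-fluorescent compounds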;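 note: fluorescein maleimide labelled GST captured on 4 micron glutathione beads; higher means more loss of bead fluorescence from quenching or blocked binding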
Rin1 Abl conf: confirmation of inhibitors of human Rin1-Abl interaction | shares compounds with Rin1 Abl inh | TR-FRET Rin1-Abl binding, purified proteins | inhibition, % at 7.35 µM | hit rate 49% among 1,300 | AID 602124
GFP quencher: counter-screen for Rin1-Abl inhibitors: GFP fluorescence quenchers; inhibitors/quenchers counterscreen; shares compounds with Rin1 Abl inh; AID 602125; inhibition, % at 6.75 µM; hit rate 8.5% among 1,300;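 note: ABL1-eGFP fusion protein alone without its partner RIN1-SBP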
GFP quench dose: GFP fluorescence interference dose response; shares compounds with Rin1 Abl inh; GFP fluorescence interference/quenching counterscreen; IC50, µM; 230 tested, under 10 active; AID 602182; call rule not given here;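 note: ABL1-eGFP fusion protein alone without its RIN1 binding partner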
Numbers stand for hits; 0 = inactive; - = no result given; ! = not active in a repeat. This is a sample that favours compounds with a hit; in the whole collection about 0.99% have one here. Cut-off read from the data, not from the text of the source, unless noted: active = inhibition above about 6.5%; inactive = the rest.

SMILES	GSK3B inh	DYRK1A inh	GSK3 alpha inh	STK33 kinase inh	Arr AP2 block	Rin1 Abl inh	others
COCCCn1c(N)c(C(=O)OCCOC)c2nc3ccccc3nc21	0	0	0	0	0	0
O=C(NCCO)c1nsnc1NCCCl	0	0	0	0	58	0	Arr AP2 CP1=0;GST GSH counter=0
NC(=O)c1cn(C2OC(CO)C(O)C2O)c2ncnc(N)c12 (stereo not given)	0	88!	72	0	0	0	Dyrk1A artifact=0
CCN1/C(=C/C=C/C2=[N+](CC)c3ccccc3C2(C)C)C(C)(C)c2ccccc21	-	-	-	-	-	0
N#Cc1c(Br)n(C2OC(CO)C(O)C2O)c2ncnc(N)c12 (stereo not given)	-	75	-	-	0	0	Dyrk1A artifact=0
COc1ccc(-c2nc3ccccc3c(=O)n2-c2ccc(OC)cc2)cc1	0	0	0	0	0	0
CC(=O)N(C)C1=Nc2ccc(Cl)cc2C(c2ccccc2)=[N+]([O-])C1	-	-	-	-	0	0
CC(=O)Cc1c[nH]c2ccccc12	0	-	0	0	-	-
COc1ccc(Cc2c(O)[nH]c(=S)[nH]c2=O)cc1	0	0	0	0	0	0
CC12CC1(C)C(=O)N(c1cc(Cl)cc(Cl)c1)C2=O (stereo not given)	-	0	-	-	0	0
CC[n+]1c(SC)ccc2cc(OC)ccc21	0	0	0	0	0	0
CCN(CC)CCN=Cc1c(O)n(C2CCCCCC2)c(=O)[nH]c1=O	0	0	0	0	0	0
O=c1c2ccccc2[se]n1-c1ccccc1	0	0	-	-	92	0	Arr AP2 CP1=125!;GST GSH counter=0
C[N+]12CCC(CC1)C(=C(c1ccccc1)c1ccccc1)C2	0	0	0	0	66	0	Arr AP2 CP1=0;GST GSH counter=0
CN1CCCC1CCOC(C)(c1ccccc1)c1ccc(Cl)cc1 (stereo not given)	-	0	-	-	0	0
CN1CCN(c2ccc(Cl)cc2N)CC1	0	0	0	0	0	0
N#Cc1cn(C2OC(CO)C(O)C2O)c2ncnc(N)c12 (stereo not given)	-	0	-	-	0	0
CCC(=O)OC1CCC2C3CCC4CC(=O)C=CC4(C)C3CCC12C (stereo not given)	-	0	-	-	0	0
CC1CN1c1cc2c(c3c1ccn3C)C1CCC2C1 (stereo not given)	-	-	-	-	-	0
CCOC(=O)c1c(/N=C/c2c(O)n(-c3ccccc3F)c(=S)[nH]c2=O)sc2c1CCCC2	0	0	0	0	84	0	Arr AP2 CP1=0;GST GSH counter=0
NC(=O)c1c(Br)n(C2OC(CO)C(O)C2O)c2ncnc(N)c12 (stereo not given)	-	65	-	-	0	0	Dyrk1A artifact=0
O=C(c1cccc([N+](=O)[O-])c1)C12CN3CN(CN(C3)C1)C2	0	0	0	0	0	0
COC(=O)C1=C(c2ccc(Cl)c(C(F)(F)F)c2)C[C@@H]2CC[C@H]1N2C(=O)NCCOc1ccccc1	-	0	0	0	0	0
O=C(O)CC1OCC=C2CN3CCC45C6=CC(=O)C(=O)C([N+](=O)[O-])=C6NC4C1C2CC35 (stereo not given)	0	56	0	0	0	0	Dyrk1A artifact=0
O=c1[nH]c(=O)n(C2CCCCC2)c(O)c1C=NCCCn1ccnc1	0	0	67	0	0	0
SMILES	GSK3B inh	DYRK1A inh	GSK3 alpha inh	STK33 kinase inh	Arr AP2 block	Rin1 Abl inh	others
COC(=O)C1=C(c2ccc(F)cc2OCc2ccccc2)C[C@@H]2CC[C@H]1N2C(=O)NCc1ccc([N+](=O)[O-])cc1	-	0	0	0	0	0
CN1CCN(c2ccc(N)cc2Cl)CC1	0	0	0	0	59	0	Arr AP2 CP1=0;GST GSH counter=52
CCOC(=O)c1c(/N=C/c2c(O)n(-c3ccc(F)cc3)c(=S)[nH]c2=O)sc2c1CCCC2	0	0	0	0	0	0
CCn1nc(-c2ccccc2)nc2c(=O)n(C)c(=O)nc1-2	0	68	0	0	0	27
NC(=O)c1cn(C2CCCCC2)c2ccccc2c1=O	0	0	0	0	0	10	Rin1 Abl conf=11;GFP quencher=0
O=C1CC=C2C3CC4N(CCC45c4cc(O)c(O)cc4N1C25)CC3=CCBr (stereo not given)	-	0	-	-	0	31
Cn1cc(C(=O)OCC(=O)N2CCCCC2)c2ccccc21	-	0	0	0	0	0
O=C(c1ccc(Cl)cc1)C12CN3CN(CN(C3)C1)C2	0	0	0	0	105	0	Arr AP2 CP1=0;GST GSH counter=0
COc1cc2c(cc1OC)-c1c(OC)c(OC)cc3c1[C@H](C2)N(C)CC3	0	0	0	0	0	0
CCOC(=O)c1c(NS(=O)(=O)c2ccccc2)n(CCCOC)c2nc3ccccc3nc12	0	0	0	0	0	33	Rin1 Abl conf=0;GFP quencher=0
N#CC1c2ccccc2-n2nncc2CN1S(=O)(=O)c1ccccc1 (stereo not given)	-	-	-	-	0	10	Rin1 Abl conf=0;GFP quencher=0
CC(=NCCCn1ccnc1)c1c(O)n(C2CCCCC2)c(=O)[nH]c1=O	0	0	67	0	0	0
CN1C(=O)/C(=C/C=C/c2ccco2)C(=O)NC1=S	0	0	0	0	0	5.4
Cc1nc2c(=O)n(C)c(=O)nc-2n(C)n1	0	76	0	0	0	37	Dyrk1A artifact=0;Rin1 Abl conf=45;GFP quencher=0;GFP quench dose=0
O=C(O)c1cccc(NC(=O)N2C[C@H]3C[C@@H](C2)c2cccc(=O)n2C3)c1	0	0	0	0	0	0
COc1cc2c(cc1O)CC1c3c(cc(O)c(OC)c3-2)CCN1C (stereo not given)	0	70	0	0	0	0	Dyrk1A artifact=0
CN(C)C1C(=O)C(C(N)=O)=C(O)C2(O)C(=O)C3=C(O)c4c(O)cccc4C(C)(O)C3C(O)C12 (stereo not given)	0	0	0	0	0	25	Rin1 Abl conf=0;GFP quencher=0
Oc1ccc(C[C@H]2NCCc3cc(O)c(O)cc32)cc1O	0	0	0	0	0	62	Rin1 Abl conf=70;GFP quencher=0;GFP quench dose=0
Cc1nc(N2CCN(Cc3ccc4c(c3)OCO4)CC2)[nH]c(=O)c1C	0	0	-	-	0	0
CN1/C(=C\C=C\C2=[N+](C)c3ccc4ccccc4c3C2(C)C)C(C)(C)c2ccccc21	-	-	71	26	-	-
